Test results from ChEMBL document CHEMBL1671641, “1,5-benzodiazepines, a novel class of hepatitis C virus polymerase nonnucleoside inhibitors” (Antimicrob Agents Chemother, 2008).

Key:
[1] = (§1) Cytotoxicity against LTR-Luc transfected human MT4 cells […] after 3 days by ATPLite assay; format: cell-based
[2] = target: T1, DNA polymerase subunit gamma-1 (Homo sapiens, UniProt P54098); test: Inhibition of human DNA polymerase gamma
T1 sequence (P54098 whole entry): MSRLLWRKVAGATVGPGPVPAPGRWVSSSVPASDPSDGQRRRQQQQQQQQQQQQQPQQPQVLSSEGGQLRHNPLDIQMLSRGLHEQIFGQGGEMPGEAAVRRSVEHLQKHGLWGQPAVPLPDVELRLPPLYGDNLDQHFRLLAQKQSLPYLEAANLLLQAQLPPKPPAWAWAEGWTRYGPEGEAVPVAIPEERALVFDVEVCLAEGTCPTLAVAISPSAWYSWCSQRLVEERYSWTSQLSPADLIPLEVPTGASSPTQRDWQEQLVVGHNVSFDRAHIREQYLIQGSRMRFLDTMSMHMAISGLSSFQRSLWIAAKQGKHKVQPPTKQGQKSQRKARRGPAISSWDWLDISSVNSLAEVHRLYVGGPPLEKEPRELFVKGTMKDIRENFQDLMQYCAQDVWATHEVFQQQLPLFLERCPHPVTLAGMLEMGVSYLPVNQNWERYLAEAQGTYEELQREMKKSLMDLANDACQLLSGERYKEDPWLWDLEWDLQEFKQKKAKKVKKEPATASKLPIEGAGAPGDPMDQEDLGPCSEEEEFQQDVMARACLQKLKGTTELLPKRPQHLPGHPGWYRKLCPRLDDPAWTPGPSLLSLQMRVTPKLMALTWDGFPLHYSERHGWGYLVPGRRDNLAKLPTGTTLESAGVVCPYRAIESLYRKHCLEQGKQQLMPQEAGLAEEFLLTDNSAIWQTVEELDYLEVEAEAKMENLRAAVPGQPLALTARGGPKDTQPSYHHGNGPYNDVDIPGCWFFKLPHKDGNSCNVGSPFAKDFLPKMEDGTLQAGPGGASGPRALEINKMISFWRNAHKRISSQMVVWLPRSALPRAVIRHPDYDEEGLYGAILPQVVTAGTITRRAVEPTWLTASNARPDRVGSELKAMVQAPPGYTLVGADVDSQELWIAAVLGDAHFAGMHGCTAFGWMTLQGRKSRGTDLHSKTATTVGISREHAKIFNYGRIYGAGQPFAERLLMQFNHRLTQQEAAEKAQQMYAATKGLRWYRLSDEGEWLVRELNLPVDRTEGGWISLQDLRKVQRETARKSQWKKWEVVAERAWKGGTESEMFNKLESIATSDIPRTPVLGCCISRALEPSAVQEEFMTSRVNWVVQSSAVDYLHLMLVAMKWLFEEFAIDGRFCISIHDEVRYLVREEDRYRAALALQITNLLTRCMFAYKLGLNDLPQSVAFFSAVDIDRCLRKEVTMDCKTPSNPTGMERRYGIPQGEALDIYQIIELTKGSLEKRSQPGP
Procedure, shortened: (§2)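 Each enzyme–compound pair was tested in duplicate over 0.8 to 100 μM, with 100 μM as the highest dose. Each run included a no-inhibitor control, a solvent dilution (0.016 to 2% DMSO) and the relevant reference inhibitor. Percent inhibition at 100 μM was recorded for polymerase γ.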

[3] = Cytotoxicity against CMV-Luc transfected human HuH7 cells after 5 days; format: cell-based, Huh-7; details: for CC50 at 120 h: CMV-Luc transfected HuH7 cells; for CC50: huh-7, 120 h, 120 h
[4] = target: Human immunodeficiency virus type 1 reverse transcriptase (Human immunodeficiency virus 1, UniProt Q72547); test: Inhibition of Human immunodeficiency virus 1 reverse transcriptase expressed in Escherichia coli by scintillation proximity assay
Procedure, shortened: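 N-terminal His6 HIV-1 RT was expressed in E. coli BL21(DE3), induced overnight at 37°C with 0.4 mM IPTG. The homodimer was purified by Ni-NTA and heparin chromatography. Activity was measured by scintillation proximity assay at 2.5 nM enzyme, with efavirenz as reference inhibitor.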

[5] = target: DNA polymerase beta (Homo sapiens, UniProt P06746); test: Inhibition of human DNA polymerase beta; procedure, shortened: as §2
[6] = target: T2, DNA polymerase alpha catalytic subunit (Homo sapiens, UniProt P09884); test: Inhibition of human DNA polymerase alpha; procedure, shortened: as §2
T2 sequence (P09884 whole entry): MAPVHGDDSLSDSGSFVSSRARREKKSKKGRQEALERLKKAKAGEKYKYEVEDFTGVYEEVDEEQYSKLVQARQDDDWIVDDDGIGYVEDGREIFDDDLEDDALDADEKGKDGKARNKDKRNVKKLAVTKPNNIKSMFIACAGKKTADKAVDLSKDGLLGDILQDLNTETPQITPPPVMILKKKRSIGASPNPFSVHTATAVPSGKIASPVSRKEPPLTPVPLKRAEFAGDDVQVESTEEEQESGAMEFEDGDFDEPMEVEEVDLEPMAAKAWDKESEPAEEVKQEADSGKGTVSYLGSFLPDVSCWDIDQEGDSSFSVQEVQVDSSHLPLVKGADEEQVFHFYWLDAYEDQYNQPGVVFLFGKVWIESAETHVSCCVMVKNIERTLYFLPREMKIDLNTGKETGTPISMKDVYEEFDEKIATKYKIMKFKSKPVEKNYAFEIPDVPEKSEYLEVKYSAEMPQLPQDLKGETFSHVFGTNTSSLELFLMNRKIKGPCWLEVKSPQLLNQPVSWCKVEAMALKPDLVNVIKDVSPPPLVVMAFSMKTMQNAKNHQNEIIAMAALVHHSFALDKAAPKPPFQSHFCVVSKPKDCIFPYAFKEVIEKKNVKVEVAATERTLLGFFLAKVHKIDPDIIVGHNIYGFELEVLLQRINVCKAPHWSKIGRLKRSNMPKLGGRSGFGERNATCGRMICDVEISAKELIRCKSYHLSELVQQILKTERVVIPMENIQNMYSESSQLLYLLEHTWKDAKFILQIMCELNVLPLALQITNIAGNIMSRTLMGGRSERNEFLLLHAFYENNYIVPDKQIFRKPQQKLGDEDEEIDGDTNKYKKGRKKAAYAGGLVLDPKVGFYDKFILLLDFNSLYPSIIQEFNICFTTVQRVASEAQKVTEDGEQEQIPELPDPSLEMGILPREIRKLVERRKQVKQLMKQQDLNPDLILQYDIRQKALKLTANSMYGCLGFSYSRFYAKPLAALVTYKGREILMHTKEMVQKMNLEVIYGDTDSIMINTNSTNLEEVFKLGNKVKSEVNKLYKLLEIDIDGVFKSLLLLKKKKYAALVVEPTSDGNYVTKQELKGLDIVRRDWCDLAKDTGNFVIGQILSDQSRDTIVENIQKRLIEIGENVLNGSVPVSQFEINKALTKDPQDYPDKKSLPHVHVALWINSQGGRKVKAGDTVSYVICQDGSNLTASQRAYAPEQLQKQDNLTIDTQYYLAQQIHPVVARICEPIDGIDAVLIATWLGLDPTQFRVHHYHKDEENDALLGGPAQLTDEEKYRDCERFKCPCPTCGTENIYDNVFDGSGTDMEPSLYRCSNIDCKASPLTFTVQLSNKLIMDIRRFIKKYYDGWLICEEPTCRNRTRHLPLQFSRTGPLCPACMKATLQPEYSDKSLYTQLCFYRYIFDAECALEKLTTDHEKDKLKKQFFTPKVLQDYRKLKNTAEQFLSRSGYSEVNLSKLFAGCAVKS

[7] = test system: Hepatitis C virus; test: Inhibition of Hepatitis C virus 1b J4 recombinant NS5B Cdelta 21 RNA dependent RNA polymerase overexpressed in Escherichia coli BL21 (DE3); parameters: species or system Hepatitis C virus subtype 1b
[8] = Inhibition of Dengue virus RNA-dependent RNA polymerase; procedure, shortened: as §2
[9] = test system: Hepatitis C virus; test: Antiviral activity against Hepatitis C virus 1b infected in human HuH7 cells assessed as inhibition of viral replication after 3 days by luciferase reporter assay; format: functional, organism-based, Hepacivirus hominis, genotype 1b, Huh-7
Procedure, shortened: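 HCV 1b subgenomic luciferase reporter replicon (clone ET) cells, 2,500 per well, were exposed to a nine-point 1/4 dilution series for 3 days. Replication was read as luciferase activity. Values are means ± SD from 2 to 23 independent experiments run in quadruplicate.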

[10] = test system: Hepatitis C virus; test: Ratio of EC50 for Hepatitis C virus 796 infected in HuH7 cells to EC50 for Hepatitis C virus 796 harboring NNI P495L mutant site in NS5B infected in HuH7 cells; format: functional, Hepacivirus hominis, Huh-7
Procedure, shortened: (§3)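 NS5B NNI-site mutations were introduced into the genotype 1b ET subgenomic luciferase replicon by site-directed mutagenesis. RNA was made by in vitro transcription and tested in a transient-replication assay.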

[11] = test system: Hepatitis C virus; test: Ratio of EC50 for Hepatitis C virus 796 infected in HuH7 cells to EC50 for Hepatitis C virus 796 harboring NNI M423T mutant site in NS5B infected in HuH7 cells; format: functional, Hepacivirus hominis, Huh-7; procedure, shortened: as §3
[12] = test system: Hepatitis C virus; test: Ratio of EC50 for Hepatitis C virus 796 infected in HuH7 cells to EC50 for Hepatitis C virus 796 harboring NNI C316Y mutant site in NS5B infected in HuH7 cells; format: functional, Hepacivirus hominis, Huh-7; procedure, shortened: as §3
[13] = test system: Hepatitis C virus; test: Ratio of EC50 for Hepatitis C virus 796 infected in HuH7 cells to EC50 for Hepatitis C virus 796 harboring NNI Y448A mutant site in NS5B infected in HuH7 cells; format: functional, Hepacivirus hominis, Huh-7; procedure, shortened: as §3
[14] = test system: Hepatitis C virus; test: Ratio of EC50 for Hepatitis C virus 796 infected in HuH7 cells to EC50 for Hepatitis C virus 796 harboring NNI H95R mutant site in NS5B infected in HuH7 cells; format: functional, Hepacivirus hominis, Huh-7; procedure, shortened: as §3
[15] = test system: Hepatitis C virus; test: Ratio of EC50 for Hepatitis C virus 796 infected in HuH7 cells to EC50 for Hepatitis C virus 796 harboring NNI M414Q mutant site in NS5B infected in HuH7 cells; format: functional, Hepacivirus hominis, Huh-7; procedure, shortened: as §3
[16] = test system: MT4; test: as §1; format: cell-based; details: mt4, 72 h, 72 h
[17] = test system: Hepatitis C virus; test: Inhibition of Hepatitis C virus 1b J4 recombinant NS5B Cdelta 21 RNA dependent RNA polymerase overexpressed in Escherichia coli BL21 (DE3) by RdRp primer-dependent transcription assay; parameters: species or system Hepatitis C virus subtype 1b
[18] = test system: Hepatitis C virus; test: Inhibition of Hepatitis C virus 1b J4 recombinant NS5B Cdelta 21 RNA dependent RNA polymerase overexpressed in Escherichia coli BL21 (DE3) assessed as [alpha-33P]UTP incorporation by RdRp primer-independent transcription assay; parameters: species or system Hepatitis C virus subtype 1b
Procedure, shortened: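 De novo (primer-independent) RdRp assay: 190 nM NS5BΔ21 (1b J4) with 86 nM HCV 3′ UTR template RNA, 0.5 mM each ATP/GTP/CTP, 10 μM UTP plus [α-³³P]UTP, in 20 mM Tris-HCl pH 7.5, 1 mM DTT, 5 mM MgCl₂, 20 mM NaCl. Incubated 2 h at room temperature, stopped with EDTA/tRNA, TCA-precipitated on filters, and scintillation-counted. Quadruplicate.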

SMILES | EC50 ([9]; huh-7) [µM] | fold change (FC) [10] | fold change (FC) [11] | fold change (FC) [12] | fold change (FC) [13] | fold change (FC) [14] | fold change (FC) [15] | also measured
COc1ccc(C2C3=C(CC(C)(C)CC3=O)Nc3ccccc3N2C(C)=O)cc1OCc1ccccc1 (stereo not given) | – | – | – | – | – | – | – | CC50 at 72 h [1]: 32 µM; IC50 [2]: > 100 µM; CC50 at 120 h [3]: 32 µM; IC50 [4]: > 32 µM; IC50 [5]: > 100 µM; IC50 [6]: > 100 µM; IC50 [7]: 7.9 µM; IC50 [8]: > 100 µM; EC50 ([9]; Hepatitis C virus, genotype 1b, Huh-7, 72 h): 12.3 µM
CC(=O)N1c2ccccc2NC2=C(C(=O)CC(C)(C)C2)C1c1ccc(OCc2ccccc2)cc1 (stereo in doubt; 3) | 5.8 | – | – | – | – | – | – | CC50 at 72 h [1]: 32 µM; CC50 at 120 h [3]: 32 µM; IC50 [7]: 3 µM
CC(C)N(c1cc(-c2ccccc2)sc1C(=O)O)C(=O)[C@H]1CC[C@H](C)CC1 | – | 10 | 10 | 10 | 10 | 10 | 10 | –
CC(=O)N1c2ccccc2NC2=C(C(=O)CC(C)(C)C2)C1c1ccc(OCc2ccccc2)cc1Cl (single isomer, unassigned; 5b) | 3.9 | – | – | – | – | – | – | CC50 [16]: 17.3 µM; IC50 [17]: 83.1 µM; CC50 [3]: 53.7 µM
c1ccc2occc2c1 [BENZOFURAN] | – | 10 | 10 | 10 | 10 | 10 | 10 | –
CC(=O)N1c2ccccc2NC2=C(C(=O)CC(C)(C)C2)C1c1ccc(OCc2ccccc2)c(Cl)c1 (single isomer, unassigned; 4b) | 0.6 | – | – | – | – | – | – | CC50 [16]: 12.9 µM; IC50 [17]: 35.9 µM; CC50 [3]: 21.2 µM; IC50 [18]: > 32 µM
c1ccc2[nH]ccc2c1 [INDOLE] | – | 10 | 10 | 10 | 10 | 10 | 10 | –
